The results in this text go back to article PMC3148296 (Molecular pharmaceutics, 2011).

One data set has as its system 4T1 tumors. The experiment in a line: In vivo photosensitizing. Particulars: 10 mice/group. Also on record: species or system BALB/c mice. In outline: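 BALB/c mice received 1 × 10⁶ 4T1 cells s.c. in 50 μL PBS at the right shoulder. Treatment began at a mean tumor volume of 62.5 mm³ (50–70). Test compound given i.v. Unanesthetized, restrained mice were irradiated at 665 nm (1 cm² spot, 135 J/cm², 75 mW/cm²). Mice were checked daily for regrowth; volume = (L × W²)/2; mice euthanized at 400 mm³.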

In data set [1] the test system is 4T1 cells (αvβ3 positive). The data set can be described thus: In vitro photosensitizing. It counts as cell-based, Mouse. Particulars: 4T1, 2 h incubation, 665 nm light 0-2 J/cm2, MTT 48 h later. The gist of the method: (§1)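 Cells kept at 37°C in 5% CO₂ in medium with 10% FBS (4T1: RPMI-1640; A431: DMEM high glucose). Plated at 3000 cells/well and allowed to attach for 3 h. Test compound added at variable concentrations for 2 h in the dark, then replaced with drug-free medium. Irradiated with a 665 nm dye laser at 3.2 mW/cm². After 48 h in the dark: MTT for 4 h, DMSO, A570. Survival given as % of dark control; mean of 3 experiments, 6 wells each, SD.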

The subject of data set [2] is A431 cells (αvβ3 negative). The experiment in a line: In vitro photosensitizing. It counts as cell-based, Human. Particulars: A431, 2 h incubation, 665 nm light 0-2 J/cm2, MTT 48 h later. In outline:
as §1

For a further data set, the system named is U87 cells. The experiment in a line: In vitro cell uptake by flow cytometry. It counts as cell-based, Human. Background: Flow cytometry measures light scatter and fluorescence of single cells or particles in a stream.
Another data set deals with 4T1 cells. The experiment in a line: In vitro cell uptake by flow cytometry. Conditions: 4T1, 2 h post incubation. The class given is cell-based, Mouse.
The nature of another data set: Solubility in solvents. The class given is physicochemical.
Where [3] appears, read: 0.25 μmol/kg, light at 24 h post injection.

In the case of “3-(1′-hexyloxyethyl)-3-devinylpyropheophorbide-a [HPPH]”, the “tumor cure at day 60” value in the data set with 4T1 tumors (setting [3]) was “did not produce any cures”; in the data set on 4T1 tumors (0.47 μmol/kg, light at 4 h post injection), “no cures”. Moreover, the “mice tumor-free on day 60” value in the data set on 4T1 tumors (light at 24 h post injection, Figure 7B) is 4/10.

“3-devinyl-3-{1′-(hexyloxy)ethyl}pyropheophorbide-a–cyclo(RGDfK) conjugate [conjugate 7]”: the “in vitro PDT efficacy among HPPH and conjugates 7, 8, 10” value in data set [1] is “most effective”. For the same substance, the “in vitro phototoxicity compared to HPPH” value in data set [2] is on record as “less effective”. In the data set with U87 cells (U87, 400 nM and 800 nM, 2 h and 4 h post-incubation, flow cytometry), the “cell uptake among conjugates 7, 8 and 10” value is “highest uptake”. For the same substance, the “cell uptake at 4 h versus 2 h incubation” value in the data set on U87 cells (U87, Figure S10) is on record as “significantly more at 4h”. Moreover, the “cell uptake compared with HPPH” value in the data set with 4T1 cells is given as “comparable”. In the data set on 4T1 tumors (setting [3]), the “tumor cure at day 60” value is recorded as “did not produce any cures”. Further, in the data set on 4T1 tumors (light at 2 h post injection, Figure 7A), the “mice tumor-free on day 60” value is reported as 8/10.

Regarding “HPPH–cyclo(RGDfK) conjugate [conjugate 8]”, in “Solubility in solvents”, the “dissolution in common polar solvents” value was “unsuccessful” and the “solubility in DMSO” value is recorded as “partly soluble”.
